Assay results published in ChEMBL document CHEMBL1926651, “Design, synthesis, antiviral and cytostatic evaluation of novel isoxazolidine nucleotide analogues with a 1,2,3-triazole linker” (Eur J Med Chem, 2012).
Activity calls are given as the source filed them.

Assays:
MDCK = experiment: Cytotoxicity against MDCK cells assessed as change in cell morphology up to 100 uM; assay type: cell-based, Canis lupus familiaris; details: dog
In short: (§1)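 Uninfected host-cell cultures were examined under the microscope. MCC was taken as the lowest compound concentration producing a detectable alteration of normal cell morphology, assessed at concentrations up to 100 μM.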

HeLa [1] = experiment: Cytotoxicity against human HeLa cells assessed as change in cell morphology up to 100 uM; assay type: cell-based; in short: as §1
Coxsackievirus B4 [2] = experiment: Antiviral activity against Coxsackievirus B4 infected in human HeLa cells assessed as inhibition of viral plaque formation at 250 uM; assay type: functional, organism-based
In short: (§2)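 Confluent host cell monolayers were inoculated with 100 CCID50 of virus in the presence of test compound at serial dilutions (250, 50, 10, … μM). Viral cytopathicity was scored once it reached completion in untreated virus-infected controls.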

HEL [3] = experiment: Cytotoxicity against human HEL cells 3 days by coulter counting; assay type: functional; details: 72 h
In short: (§3)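 Cells were suspended at 300,000–500,000 cells/mL and added 1:1 to compound dilutions. Incubation was at 37 °C, 2 days for L1210 and 3 days for CEM, HeLa and HEL. Cells were counted with a Coulter counter. CC50 is the concentration inhibiting cell proliferation by 50%.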

CCRF-CEM = experiment: Cytotoxicity against human CEM cells 3 days by coulter counting; assay type: functional; details: 72 h; in short: as §3
[4] = system: Vesicular stomatitis virus; experiment: Antiviral activity against Vesicular stomatitis virus infected in human HEL cells assessed as inhibition of viral plaque formation at 250 uM; assay type: functional, organism-based; in short: as §2
Vero = experiment: Cytotoxicity against african green monkey Vero cells assessed as change in cell morphology up to 100 uM; assay type: cell-based; details: chlorocebus sabaeus; in short: as §1
[5] = system: Human immunodeficiency virus 1; experiment: Antiviral activity against Human immunodeficiency virus 1 infected in human CEM cells assessed as inhibition of virus-induced giant cell formation after 4 days by microscopic analysis; assay type: functional, organism-based; details: CCRF-CEM
In short: (§4)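 CEM cells at about 3 × 10⁵ cells/cm³ were infected with 100 CCID50/mL of HIV-1(IIIB) or HIV-2(ROD), then seeded into wells holding test compound dilutions. After 4 days at 37 °C, virus-induced giant cell formation was scored microscopically.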

L1210 = experiment: Cytotoxicity against mouse L1210 cells 2 days by coulter counting; assay type: functional; details: L1210, 48 h; in short: as §3
Felid alphaherpesvirus 1 = experiment: Antiviral activity against Felid herpesvirus 1 infected in CrFK cells assessed as inhibition of viral plaque formation at 250 uM; assay type: functional, organism-based; in short: as §2
[6] = system: Respiratory syncytial virus; experiment: Antiviral activity against Respiratory syncytial virus infected in human HeLa cells assessed as inhibition of viral plaque formation at 250 uM; assay type: functional, organism-based; in short: as §2
Human betaherpesvirus 5 [7] = experiment: Antiviral activity against Human cytomegalovirus Davis infected in human HEL cells assessed as inhibition of viral plaque formation at 250 uM; assay type: functional, organism-based
[8] = system: Vesicular stomatitis virus; experiment: Antiviral activity against Vesicular stomatitis virus infected in human Hela cells assessed as inhibition of viral plaque formation at 250 uM; assay type: functional, organism-based
Human alphaherpesvirus 1 [9] = experiment: Antiviral activity against Herpes simplex virus 1 KOS infected in human HEL cells assessed as inhibition of viral plaque formation at 250 uM; assay type: functional, organism-based; in short: as §2
[10] = Cytotoxicity against CRFK cells assessed as change in cell morphology up to 100 uM; assay type: cell-based, Felis catus; details: cat; in short: as §1
Punta Toro virus = experiment: Antiviral activity against Punta Toro virus infected in african green monkey Vero cells assessed as inhibition of viral plaque formation at 250 uM; assay type: functional, organism-based
Human alphaherpesvirus 2 = experiment: Antiviral activity against Herpes simplex virus 2 G infected in human HEL cells assessed as inhibition of viral plaque formation at 250 uM; assay type: functional, organism-based; details: strain G
HeLa [11] = experiment: Cytotoxicity against human HeLa cells 3 days by coulter counting; assay type: functional; details: 72 h; in short: as §3
Human alphaherpesvirus 3 [12] = experiment: Antiviral activity against thymidine kinase-deficient Varicella Zoster virus 07/1 infected in human HEL cells assessed as inhibition of viral plaque formation at 250 uM; assay type: functional, organism-based
Coxsackievirus B4 [13] = experiment: Antiviral activity against Coxsackievirus B4 infected in african green monkey Vero cells assessed as inhibition of viral plaque formation at 250 uM; assay type: functional, organism-based; in short: as §2
Sindbis virus = experiment: Antiviral activity against Sindbis virus infected in african green monkey Vero cells assessed as inhibition of viral plaque formation at 250 uM; assay type: functional, organism-based; in short: as §2
HEL [14] = experiment: Cytotoxicity against human HEL cells assessed as change in cell morphology up to 100 uM; assay type: cell-based; in short: as §1
Human betaherpesvirus 5 [15] = experiment: Antiviral activity against Human cytomegalovirus AD169 infected in human HEL cells assessed as inhibition of viral plaque formation at 250 uM; assay type: functional, organism-based
Feline coronavirus = experiment: Antiviral activity against Feline coronavirus infected in CrFK cells assessed as inhibition of viral plaque formation at 250 uM; assay type: functional, organism-based; in short: as §2
[16] = system: Human immunodeficiency virus 2; experiment: Antiviral activity against Human immunodeficiency virus 2 infected in human CEM cells assessed as inhibition of virus-induced giant cell formation after 4 days by microscopic analysis; assay type: functional, organism-based; details: CCRF-CEM; in short: as §4
Human respirovirus 3 = experiment: Antiviral activity against Parainfluenza-3 virus infected in african green monkey Vero cells assessed as inhibition of viral plaque formation at 250 uM; assay type: functional, organism-based; in short: as §2
[17] = system: Mammalian orthoreovirus 1; experiment: Antiviral activity against Reovirus-1 infected in african green monkey Vero cells assessed as inhibition of viral plaque formation at 250 uM; assay type: functional, organism-based; in short: as §2
Human alphaherpesvirus 1 [18] = experiment: Antiviral activity against thymidine kinase-deficient acv-resistant Herpes simplex virus 1 KOS infected in human HEL cells assessed as inhibition of viral plaque formation at 250 uM; assay type: functional, organism-based
Vaccinia virus = experiment: Antiviral activity against Vaccinia virus infected in human HEL cells assessed as inhibition of viral plaque formation at 250 uM; assay type: functional, organism-based; details: Orthopoxvirus vaccinia; in short: as §2
Human alphaherpesvirus 3 [19] = experiment: Antiviral activity against thymidine kinase-positive Varicella Zoster virus Oka infected in human HEL cells assessed as inhibition of viral plaque formation at 250 uM; assay type: functional, cell-based; details: strain Oka vaccine

CCOP(=O)(OCC)[C@@H]1C[C@@H](n2cc(-c3ccccc3F)nn2)ON1C (relative stereo)
73 µM: CC50 (HEL [3])
120 µM: CC50 (L1210)
202 µM: CC50 (HeLa [11])
> 250 µM: CC50 (CCRF-CEM)
Non-toxic: Activity (MDCK) | Activity (HeLa [1]) | Activity (Vero) | Activity [10] | Activity (HEL [14])
inactive: Activity (Coxsackievirus B4 [2]) | Activity [4] | Activity [5] | Activity (Felid alphaherpesvirus 1) | Activity [6] | Activity (Human betaherpesvirus 5 [7]) | Activity [8] | Activity (Human alphaherpesvirus 1 [9]) | Activity (Punta Toro virus) | Activity (Human alphaherpesvirus 2) | Activity (Human alphaherpesvirus 3 [12]) | Activity (Coxsackievirus B4 [13]) | Activity (Sindbis virus) | Activity (Human betaherpesvirus 5 [15]) | Activity (Feline coronavirus) | Activity [16] | Activity (Human respirovirus 3) | Activity [17] | Activity (Human alphaherpesvirus 1 [18]) | Activity (Vaccinia virus) | Activity (Human alphaherpesvirus 3 [19])

CCOP(=O)(OCC)[C@@H]1C[C@@H](n2cc(-c3cccc(F)c3)nn2)ON1C (racemic)
> 250 µM: CC50 (CCRF-CEM)
Non-toxic: Activity (MDCK) | Activity (HeLa [1]) | Activity (Vero) | Activity [10] | Activity (HEL [14])
40 µM: CC50 (HEL [3])
inactive: Activity (Coxsackievirus B4 [2]) | Activity [4] | Activity [5] | Activity (Felid alphaherpesvirus 1) | Activity [6] | Activity (Human betaherpesvirus 5 [7]) | Activity [8] | Activity (Human alphaherpesvirus 1 [9]) | Activity (Punta Toro virus) | Activity (Human alphaherpesvirus 2) | Activity (Human alphaherpesvirus 3 [12]) | Activity (Coxsackievirus B4 [13]) | Activity (Sindbis virus) | Activity (Human betaherpesvirus 5 [15]) | Activity (Feline coronavirus) | Activity [16] | Activity (Human respirovirus 3) | Activity [17] | Activity (Human alphaherpesvirus 1 [18]) | Activity (Vaccinia virus) | Activity (Human alphaherpesvirus 3 [19])
≥ 250 µM: CC50 (L1210) | CC50 (HeLa [11])
